Experimental data as given in ChEMBL document CHEMBL4219033, “Anticancer activity profiling of parthenolide analogs generated via P450-mediated chemoenzymatic synthesis” (2018).

Experiments:
Type in all cases: functional
SJSA-1 [1] = assay: Cytotoxicity against human SJSA1 cells assessed as cell viability ratio at 10 uM after 24 hrs by MTT assay relative to control
Procedure, shortened: (§1)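 Adherent lines in DMEM plus 10% FBS and penicillin-streptomycin, 37 °C, 5% CO2, lifted with Accutase. Seeded at 500–10,000 cells/well and rested 15 h. Compounds from 10 mM DMSO stocks dosed at 10 µM final, 1% DMSO final, n = 5, for 24 h. Medium then swapped for 1 mg/ml MTT in phenol-red-free medium for 3 h at 37 °C. Formazan dissolved in DMSO, OD read at 550 nm. Viability normalised to 1% DMSO vehicle control.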

PC-3 [2] = assay: Cytotoxicity against human PC3 cells assessed as cell viability ratio at 10 uM after 24 hrs by MTT assay relative to control; procedure, shortened: as §1
SK-N-MC [3] = assay: Cytotoxicity against human SK-N-MC cells assessed as cell viability ratio at 10 uM after 24 hrs by MTT assay relative to control; procedure, shortened: as §1
MDA-MB-231 [4] = assay: Cytotoxicity against human MDA-MB-231 cells assessed as cell viability ratio at 10 uM after 24 hrs by MTT assay relative to control; procedure, shortened: as §1
SK-MEL-2 [5] = assay: Cytotoxicity against human SK-MEL-2 cells assessed as cell viability ratio at 10 uM after 24 hrs by MTT assay relative to control; procedure, shortened: as §1
Jurkat [6] = assay: Cytotoxicity against human Jurkat cells assessed as cell viability ratio at 10 uM after 24 hrs by MTT assay relative to control
Procedure, shortened: (§2)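 Suspension lines grown in α-MEM plus 10% FBS and penicillin-streptomycin, 37 °C, 5% CO2. Seeded at 30,000 cells/well in phenol-red-free α-MEM and rested 15 h. Exposed to 10 µM, or 2 µM in the lower-dose repeat, at 1% DMSO final for 24 h. 5 mg/ml MTT added directly for 3 h at 37 °C. Plates spun, formazan dissolved in DMSO, OD read at 550 nm. Viability relative to vehicle.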

JeKo-1 [7] = assay: Cytotoxicity against human JeKo1 cells assessed as cell viability ratio at 10 uM after 24 hrs by MTT assay relative to control; procedure, shortened: as §2
A549 [8] = assay: Cytotoxicity against human A549 cells assessed as cell viability ratio at 10 uM after 24 hrs by MTT assay relative to control; procedure, shortened: as §1
HeLa [9] = assay: Cytotoxicity against human HeLa cells assessed as cell viability ratio at 10 uM after 24 hrs by MTT assay relative to control; procedure, shortened: as §1
HCT-116 [10] = assay: Cytotoxicity against human HCT116 cells assessed as cell viability ratio at 10 uM after 24 hrs by MTT assay relative to control
SK-MEL-2 [11] = assay: Cytotoxicity against human SK-MEL-2 cells assessed as cell viability after 24 hrs by MTT assay; settings: SK-MEL-2, 24 h, read-out: LC50 (the source's name)
Procedure, shortened: (§3)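 Adherent cells grown in DMEM with 10% FBS and penicillin-streptomycin, dissociated with Accutase, seeded at 500–10,000 cells/well and held 15 h before treatment. Compounds diluted from 10 mM DMSO stocks, final 1% DMSO, for 24 h at 37 °C, 5% CO2. Medium replaced with 1 mg/ml MTT for 3 h, formazan dissolved in DMSO, OD 550 nm. LC50 from dose-response curves normalized to 1% DMSO vehicle.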

SK-N-MC [12] = assay: Cytotoxicity against human SK-N-MC cells assessed as cell viability at 10 uM after 24 hrs by MTT assay relative to control; settings: read-out: Activity; procedure, shortened: as §1
MDA-MB-231 [13] = assay: Cytotoxicity against human MDA-MB-231 cells assessed as cell viability at 10 uM after 24 hrs by MTT assay relative to control; settings: MDA-MB-231, 24 h, read-out: Activity; procedure, shortened: as §1
HCT-116 [14] = assay: Cytotoxicity against human HCT116 cells assessed as cell viability after 24 hrs by MTT assay; settings: HCT-116, 24 h, read-out: LC50 (the source's name); procedure, shortened: as §3
A549 [15] = assay: Cytotoxicity against human A549 cells assessed as cell viability after 24 hrs by MTT assay; settings: A549, 24 h, read-out: LC50 (the source's name); procedure, shortened: as §3
Jurkat [16] = assay: Cytotoxicity against human Jurkat cells assessed as cell viability after 24 hrs by MTT assay; settings: read-out: LC50 (the source's name)
Procedure, shortened: (§4)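 Suspension cells grown in α-MEM with 10% FBS and penicillin-streptomycin, seeded at 30,000 cells/well in phenol red-free medium and held 15 h before treatment. Compounds diluted from 10 mM DMSO stocks, final 1% DMSO, for 24 h. MTT (5 mg/ml stock) added directly for 3 h at 37 °C, then centrifugation, DMSO solubilization, OD 550 nm. LC50 from dose-response curves normalized to vehicle.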

HeLa [17] = assay: Cytotoxicity against human HeLa cells assessed as cell viability at 10 uM after 24 hrs by MTT assay relative to control; settings: read-out: Activity; procedure, shortened: as §1
SJSA-1 [18] = assay: Cytotoxicity against human SJSA1 cells assessed as cell viability after 24 hrs by MTT assay; settings: SJSA-1, 24 h, read-out: LC50 (the source's name); procedure, shortened: as §3
A549 [19] = assay: Cytotoxicity against human A549 cells assessed as cell viability at 10 uM after 24 hrs by MTT assay relative to control; settings: A549, 24 h, read-out: Activity; procedure, shortened: as §1
JeKo-1 [20] = assay: Cytotoxicity against human JeKo1 cells assessed as cell viability after 24 hrs by MTT assay; settings: JeKo-1, 24 h, read-out: LC50 (the source's name); procedure, shortened: as §4
PC-3 [21] = assay: Cytotoxicity against human PC3 cells assessed as cell viability after 24 hrs by MTT assay; settings: PC-3, 24 h, read-out: LC50 (the source's name); procedure, shortened: as §3
JeKo-1 [22] = assay: Cytotoxicity against human JeKo1 cells assessed as cell viability at 2 uM after 24 hrs by MTT assay relative to control; settings: JeKo-1, 24 h, read-out: Activity; procedure, shortened: as §2
MDA-MB-231 [23] = assay: Cytotoxicity against human MDA-MB-231 cells assessed as cell viability after 24 hrs by MTT assay; settings: MDA-MB-231, 24 h, read-out: LC50 (the source's name); procedure, shortened: as §3
Jurkat [24] = assay: Cytotoxicity against human Jurkat cells assessed as cell viability at 2 uM after 24 hrs by MTT assay relative to control; settings: read-out: Activity; procedure, shortened: as §2
SJSA-1 [25] = assay: Cytotoxicity against human SJSA1 cells assessed as cell viability at 10 uM after 24 hrs by MTT assay relative to control; settings: SJSA-1, 24 h, read-out: Activity; procedure, shortened: as §1
SK-N-MC [26] = assay: Cytotoxicity against human SK-N-MC cells assessed as cell viability after 24 hrs by MTT assay; settings: read-out: LC50 (the source's name); procedure, shortened: as §3
JeKo-1 [27] = assay: Cytotoxicity against human JeKo1 cells assessed as cell viability at 10 uM after 24 hrs by MTT assay relative to control; settings: JeKo-1, 24 h, read-out: Activity; procedure, shortened: as §2
Jurkat [28] = assay: Cytotoxicity against human Jurkat cells assessed as cell viability at 10 uM after 24 hrs by MTT assay relative to control; settings: read-out: Activity; procedure, shortened: as §2
HCT-116 [29] = assay: Cytotoxicity against human HCT116 cells assessed as cell viability at 10 uM after 24 hrs by MTT assay relative to control; settings: HCT-116, 24 h, read-out: Activity; procedure, shortened: as §1
PC-3 [30] = assay: Cytotoxicity against human PC3 cells assessed as cell viability at 10 uM after 24 hrs by MTT assay relative to control; settings: PC-3, 24 h, read-out: Activity; procedure, shortened: as §1
HeLa [31] = assay: Cytotoxicity against human HeLa cells assessed as cell viability after 24 hrs by MTT assay; settings: read-out: LC50 (the source's name); procedure, shortened: as §3
SK-MEL-2 [32] = assay: Cytotoxicity against human SK-MEL-2 cells assessed as cell viability at 10 uM after 24 hrs by MTT assay relative to control; settings: SK-MEL-2, 24 h, read-out: Activity; procedure, shortened: as §1

Row | SMILES | fold change (FC) (SJSA-1 [1]) | fold change (FC) (PC-3 [2]) | CC50 (SK-MEL-2 [11]) [µM] | viability at 10 µM (SK-N-MC [12]) [%] | viability at 10 µM (MDA-MB-231 [13]) [%] | CC50 (Jurkat [16]) [µM] | viability at 10 µM (HeLa [17]) [%] | viability at 10 µM (A549 [19]) [%] | CC50 (JeKo-1 [20]) [µM] | CC50 (PC-3 [21]) [µM] | viability at 2 µM (JeKo-1 [22]) [%] | CC50 (MDA-MB-231 [23]) [µM] | viability at 2 µM (Jurkat [24]) [%] | viability at 10 µM (SJSA-1 [25]) [%] | CC50 (SK-N-MC [26]) [µM] | viability at 10 µM (JeKo-1 [27]) [%] | viability at 10 µM (Jurkat [28]) [%] | viability at 10 µM (HCT-116 [29]) [%] | viability at 10 µM (PC-3 [30]) [%] | viability at 10 µM (SK-MEL-2 [32]) [%] | other results
1 | C=C1C(=O)O[C@@H]2[C@H]3O[C@]3(C)CC/C=C(\C)[C@@H](O)C[C@@H]12 | 0.9 | 1 | – | – | – | – | – | – | – | – | – | – | – | – | – | – | – | – | – | – | fold change (FC) (SK-N-MC [3]): 1; fold change (FC) (MDA-MB-231 [4]): 0.9; fold change (FC) (SK-MEL-2 [5]): 1; fold change (FC) (Jurkat [6]): 1; fold change (FC) (JeKo-1 [7]): 1; fold change (FC) (A549 [8]): 1; fold change (FC) (HeLa [9]): 0.2; fold change (FC) (HCT-116 [10]): 1
2 | C=C1C(=O)O[C@@H]2[C@H]3O[C@]3(C)CC/C=C(/COC(=O)Nc3cc(C(F)(F)F)cc(C(F)(F)F)c3)CC[C@@H]12 | – | – | 4.3 | 2.1 | 5.5 | 3.3 | 3.8 | 25.1 | 3.4 | 5.5 | 71.5 | 6.1 | 74.9 | 23.3 | 0.6 | -1.8 | 0 | 3.9 | 13.7 | 25.7 | CC50 (HCT-116 [14]): 5.9 µM; CC50 (A549 [15]): 5.5 µM; CC50 (SJSA-1 [18]): 9.2 µM; CC50 (HeLa [31]): 1.5 µM
3 | C=C1C(=O)O[C@@H]2[C@H]3O[C@]3(C)CC/C=C(\CO)CC[C@@H]12 | 0.9 | 1 | – | – | – | – | – | – | – | – | – | – | – | – | – | – | – | – | – | – | fold change (FC) (SK-N-MC [3]): 1; fold change (FC) (MDA-MB-231 [4]): 1; fold change (FC) (SK-MEL-2 [5]): 1; fold change (FC) (Jurkat [6]): 1; fold change (FC) (JeKo-1 [7]): 1; fold change (FC) (A549 [8]): 0.9; fold change (FC) (HeLa [9]): 0.3; fold change (FC) (HCT-116 [10]): 0.9
4 | C=C1C(=O)O[C@@H]2[C@H]3O[C@]3(C)CC/C=C(/C)[C@@H](OC(=O)c3cc(C(F)(F)F)cc(C(F)(F)F)c3)C[C@@H]12 | – | – | 2.6 | 3 | 3.6 | 1.2 | 32 | 82.5 | 1.2 | 3.1 | 73.3 | 3.8 | 53.1 | 88.2 | 4.7 | 4.1 | 5 | 54.4 | 2.2 | 14.8 | –
5 | C=C1C(=O)O[C@@H]2C3O[C@]3(C)CC/C=C(\C)CC[C@@H]12 (some centres not stated) | – | – | 24.9 | 30 | 67 | 16.9 | 35 | 85 | 10 | 20.5 | 100 | 18.3 | 100 | 100 | 4.7 | 47.5 | 70.3 | 104 | 82.6 | 95.8 | CC50 (HCT-116 [14]): 18 µM; CC50 (A549 [15]): 29.7 µM; CC50 (SJSA-1 [18]): 42.4 µM; CC50 (HeLa [31]): 9 µM
